Rows were chosen to be rich in hits. Some 2.3% of all compounds tested hit in one or more screens of this group.
Candida biofilm: kills Candida albicans biofilms; 0.14% of 85,000 active; C. albicans biofilm + clotrimazole, Alamar Blue; inhibition, % at 6 µM;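 active means inhibition above 20%; inactive means inhibition below 20%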;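 further: preformed 24 hr biofilms exposed to compound for 48 hr; 0% = biofilm without compound and 100% = blank killed by clotrimazole plus chlorhexidine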
RORa activator: RORA (human) activation. P35398. activation, % at 10 µM. 1.5% of 65,000 active. AID 560. CHO-K1 Gal4-RORA LBD luciferase reporter, luminescence; percent increase over mock-subtracted basal signal;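 active means activation above the mean of all tested compounds plus 3 SD, cut at about 49% in these data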;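 further: 0% = DMSO-treated RORA cells and 100% = added signal equal to DMSO minus mock-transfected cells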
JNK3 blocker: inhibitors of human JNK3 kinase | 0.61% of 60,000 active | inhibition, % at 8 µM | purified JNK3 kinase activity, HTS | P53779; in the data active means inhibition above about 17%;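 further: 0% = DMSO and 100% = reference inhibitor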
SF-1 act: activators of human nuclear receptor SF-1; activation, % at 10 µM; 1.9% of 65,000 active; CHO-K1 Gal4-SF-1 LBD luciferase reporter; % increase over DMSO SF-1-specific signal; Q13285;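 active means activation above the mean activation of all tested compounds plus 3 SD, cut at about 50% in these data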
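Material: CHO-K1 cells with Gal4–hSF-1 LBD chimera plus Gal4-driven luciferase / Input: 4,000 CHO-K1 cells per well / Incubation: compound exposure 20 h at 37 °C / Signal: luminescence read 15 min after SteadyLite luciferase reagent, after room-temperature equilibration / Read-out: percent activation versus DMSO / Benchmarks: DMSO negative control and −SF1 background wells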
An asterisk follows results filed as active; nt = not tested or not shown.

SMILES	Candida biofilm	RORa activator	JNK3 blocker	SF-1 act
c1ccc2cc3cc4ccccc4cc3cc2c1	14	nt	nt	nt
Cc1ccc(-n2c(O)c(C=Nc3ccccc3N)c(=O)[nH]c2=O)cc1C	0	55*	-7	46
Cc1ccc(-n2c(O)c(C=NCc3cccnc3)c(=O)[nH]c2=O)cc1C	8	10	4	8
Cn1ncnc2c(=O)n(C)c(=O)nc1-2	nt	-98	60*	-96

Compound activity (PubChem BioAssay)
